# Experimental data pooled from the literature.
# Each line is one published result; the experiments were not run side by side.
# ADORA2B: Adenosine receptor A2b (ADORA2B, Homo sapiens, UniProt P29275)
# CFTR: Cystic fibrosis transmembrane conductance regulator (CFTR, Homo sapiens, UniProt P13569)
# PTGER2: Prostaglandin E2 receptor EP2 subtype (PTGER2, Homo sapiens, UniProt P43116)
# PKN3: Serine/threonine-protein kinase N3 (PKN3, Homo sapiens, UniProt Q6P5Z2)
Structure (SMILES),target,effect on,action,method,concentration,notes,inhibition [%]
CCCCCC(C)N1CCCn2c1nc1c2c(=O)n(C)c(=O)n1C (stereo not drawn),ADORA2B,ligand displacement,,radioligand,10 µM,cell membranes,-3
CC(=NNC(=O)CNc1ccc2ccccc2c1)c1cc(Br)c(O)c(Br)c1O,CFTR,ion current,inhibitor,,50 µM,,81
CN(C)C1CCN(CC#Cc2nn(C3CCCC3)c3nc(NCc4ccccc4)ncc23)C1 (stereo not drawn),"RAF proto-oncogene serine/threonine-protein kinase (RAF1, Homo sapiens, UniProt P04049, Y340D/Y341D)",enzyme activity,inhibitor,FRET,0.1 µM,,-5
C#CCN1CCCn2c1nc1c2c(=O)n(C)c(=O)n1C,ADORA2B,ligand displacement,,radioligand,10 µM,cell membranes,29
CC(Nc1ccc2ccccc2c1)C(=O)NN=Cc1cc(Br)c(O)c(Br)c1 (stereo not drawn),CFTR,ion current,inhibitor,,50 µM,,80
Oc1ncnc2[nH]ncc12,"Xanthine dehydrogenase/oxidase (XDH, Homo sapiens, UniProt P47989)",enzyme activity,inhibitor,absorbance,500 µM,,100
O=C(c1ccc(Cl)cc1)N(Cc1ccccc1)C1CCCCC1,PTGER2,cell-free assay,,,10 µM,,14.3
CC(C)CCCC(C)N1CCCn2c1nc1c2c(=O)n(C)c(=O)n1C (stereo not drawn),ADORA2B,ligand displacement,,radioligand,10 µM,cell membranes,0
CC(C)(NC(=O)OC1CCCCC1)c1csc(-c2ccc(F)cc2)n1,"N-terminal Xaa-Pro-Lys N-methyltransferase 1 (Homo sapiens, UniProt Q9BV86)",enzyme activity,inhibitor,fluorescence,100 µM,,< 50
CC(=NNC(=O)CNc1ccc2ccccc2c1)c1cc(Br)c(O)c(Br)c1,CFTR,ion current,inhibitor,,50 µM,,100
CCCCN1CCCn2c1nc1c2c(=O)n(C)c(=O)n1C,ADORA2B,ligand displacement,,radioligand,10 µM,cell membranes,3
O=C(CNc1cccc2ccccc12)NN=Cc1cc(Br)c(O)c(Br)c1O,CFTR,ion current,inhibitor,,50 µM,,86
Cn1cnc(Br)c1C1=CN(c2ncnc3[nH]cnc23)CCS1,PKN3,enzyme activity,inhibitor,radiometric,2 µM,,88.3
CCCC(C)N1CCCn2c1nc1c2c(=O)n(C)c(=O)n1C (stereo not drawn),ADORA2B,ligand displacement,,radioligand,10 µM,cell membranes,0
O=C(CNc1ccc(Cl)cc1)NN=Cc1cc(Br)c(O)c(Br)c1,CFTR,ion current,inhibitor,,50 µM,,95
CCN(CC)c1ccc(C2Nc3ccc(C(=O)c4ccccc4)cc3NC3=C2C(=O)CC(C)(C)C3)cc1 (stereo not drawn),"Beta-3 adrenergic receptor (ADRB3, Homo sapiens, UniProt P13945)",ligand displacement,,radioligand,10 µM,,0
O=C(c1ccc(F)cc1)N(Cc1ccccc1)C1CCCCC1,"Muscarinic acetylcholine receptor M1 (CHRM1, Homo sapiens, UniProt P11229)",cell-free assay,,,10 µM,,-1
Cn1cncc1C1=CN(c2ncnc3[nH]cnc23)CCS1,PKN3,enzyme activity,inhibitor,radiometric,2 µM,,80.4
CC(C)CC(C)N1CCCn2c1nc1c2c(=O)n(C)c(=O)n1C (stereo not drawn),ADORA2B,ligand displacement,,radioligand,10 µM,cell membranes,1
COc1cc(NC(C)=O)c(Cl)cc1C(=O)Nc1nccs1,PTGER2,cell-free assay,,,10 µM,,36.3
C=CN1CCCn2c1nc1c2c(=O)n(C)c(=O)n1C,ADORA2B,ligand displacement,,radioligand,10 µM,cell membranes,1
CCN(c1cc(C#CCN2CCOCC2)cc(C(=O)NCc2c(C)cc(C)[nH]c2=O)c1C)[C@H]1CC[C@H](N(C)CCOC)CC1,"Histone-lysine N-methyltransferase NSD2 (NSD2, Homo sapiens, UniProt O96028)",enzyme activity,inhibitor,,1 µM,,26
CN1CCCn2c1nc1c2c(=O)n(C)c(=O)n1C,ADORA2B,ligand displacement,,radioligand,10 µM,cell membranes,6
Cc1ccc(NCC(=O)NN=Cc2cc(Br)c(O)c(Br)c2O)cc1,CFTR,ion current,inhibitor,,50 µM,,79
